Screens deposited in PubChem by several laboratories.
Many of the other results were omitted from the sample, so hits are more common in it than they were.
Hep lipid drop – hepatic lipid droplet formation modulation | actives 0.4% (n = 240,000) | AML12 mouse hepatocytes, oleate lipid droplets, BODIPY imaging | inhibition, % at 6.5 µM;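 active means lipid droplet intensity inhibited by at least 50%, with more than 500 cells counted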
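Technique: fluorescence imaging, 20x objective, two fields per well / Assay system: AML12 hepatocytes (mouse) / Measure: % inhibition of lipid droplet signal / Doses: 6.5 µM single-point dosing / Incubation: overnight exposure / Reagent: 100 µM oleic acid challenge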
Redox H2O2 prof – compounds producing H2O2 with reducing agent – biochemical, NIH compound library profiling, artefact control for MLSCN library redox annotation, primary screen; DTT-dependent redox cycling H2O2, phenol red/HRP absorbance; 100% = 100 µM peroxide control, 0% = buffer; activation, % at 10 µM; actives 0.03% (n = 200,000); AID 878;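 active means activation of at least 50% relative to the plate's high and low controls in the primary single-dose screen; inactive means activation below 50%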;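 further: compound incubated with DTT at 0.8 mM final as the reducing agent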
L major viab – inhibitors of Leishmania major promastigote growth; actives 9% (n = 200,000); inhibition, % at 10 µM; Leishmania major promastigotes, resazurin fluorescence viability; in the data active means inhibition above about 50%;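 further: promastigotes grown with compound for 44 hours at 28 °C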
MPTP block – permeability transition pore inhibition; isolated mouse mitochondria, Ca2+ swelling absorbance, 30 min; inhibition, % at 10 µM; actives 1.4% (n = 360,000);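 active means inhibition of 50% or more, scaled per plate between neutral and stimulator controls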;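 further: 0% = DMSO wells given calcium and 100% = 1 mM EGTA wells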
T cruzi repl – T. cruzi replication inhibition | inhibition, % (concentration not given with the values) | T. cruzi beta-gal in NIH3T3, luminescence, 90 h | actives 1.4% (n = 300,000) | AID 1885;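 active means mean inhibition across valid replicates above about 55%, limit read from the data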;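 further: signal also drops with host cell toxicity which is not excluded here; 0% = plate median of DMSO wells and 100% = zero luminescence signal; higher percent means less beta-gal luminescence so fewer parasites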
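Incubation – ≥90 h infection period, 3 h prior cell attachment · System – NIH/3T3 fibroblasts plus reporter T. cruzi · Doses – compound pinned at 50 nL/well, DMSO · Read-out basis – percent inhibition of parasite-derived β-gal signal · Signal – luminescent β-galactosidase signal after 60 min lysis · Also added – 5000 T. cruzi trypomastigotes/well · Medium – Low-serum DMEM with 2% FBS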
* hit, by the source's call; ? = inconclusive; . = no result shown.

SMILES | Hep lipid drop | Redox H2O2 prof | L major viab | MPTP block | T cruzi repl
O=C(Oc1ccc2ccccc2c1)c1ccco1 | . | 0.5 | 4.8 | 0.5 | 8.2
Cc1[nH]n(-c2ccc([N+](=O)[O-])cc2)c(=O)c1C=NCCN1CCN(C(=O)c2ccc(Br)cc2)CC1 | -14.3 | 0.1 | 0.4 | 19.6 | 66.1*
CN(Cc1ccccc1)N=Nc1nc[nH]c1C(N)=O | . | . | . | -0.9 | .
CN1CCN(CCOc2ccc(Cl)c(Cl)c2)CC1 | 13.4 | 0.3 | 98.3* | 21.4 | 55.8*
C=CCc1cc(Cl)ccc1OCCCNCCO | -0.4 | -0.5 | 98.2* | -2.7 | 38.5
COc1cc(CN2CC(=O)N(c3ccc(C)c(C)c3)C2=S)cc(OC)c1OC | 2.6 | 0.5 | 94.0* | 1.8 | 4.7
COc1ccc(CCC(=O)N2CCCc3ccccc32)cc1 | -41.3 | . | . | -0.9 | 10.9
COc1ccc(C2C(C#N)=C(N)Oc3c2ccc2cccnc32)cc1OC (configuration not stated) | -190.8 | -0.4 | 5.2 | -0.8 | -37.4
COc1cc(N)c(Cl)cc1C(=O)OCC(=O)N1CCCCCC1 | . | . | . | -1.2 | .
Cc1c(CN(C)C)c2c(n1C)C(=O)c1ccc(Br)cc1-2 | . | -0.3 | 69.8* | 1.2 | 0.9
COc1ccc(Nc2nnc(-c3ccc(O)cc3)c3ccccc23)cc1 | 1.4 | -0.3 | 8.3 | -3.0 | 57.1*
NC(=O)/C=C\C(=O)Nc1cccc(C(F)(F)F)c1 | . | -4.3 | 95.8* | 2.0 | 30.5
c1ccc(SCCOCCN2CCc3ccccc3C2)cc1 | -40.6 | -0.1 | 89.8* | 0.0 | ?
CCN1C(=O)[C@H]2[C@H]3CN=C(SC)N3[C@@](C)(C(=O)OC)[C@H]2C1=O | . | . | . | -1.0 | .
CCOc1ccccc1NC(=O)C(OC(=O)c1ccccc1O)c1ccccc1 (configuration not stated) | 8.5 | -0.5 | 6.4 | 5.5 | 2.0
CCCc1n(CC)c2ccccc2[n+]1CC(O)COC1CCCCC1 (configuration not stated) | -40.7 | 0.0 | 97.0* | 2.9 | 46.7
C/C(CC(=O)NCc1ccccc1)=N\NC(N)=S | 20.7 | -0.9 | -5.1 | -0.8 | -19.7
Cc1ccc(-c2c(C(=O)N(C)Cc3ccccc3)oc(=O)c3ccccc23)cc1 | 7.6 | -0.1 | 82.2* | 7.0 | 27.6
Cc1ccc(C(=O)NC(=S)NCCCN2CCOCC2)cc1 | -8.1 | -1.6 | 64.6* | -0.3 | 11.4
COc1cc(NCCCCCCCN)c2ncccc2c1 | 13.4 | -0.1 | 100.3* | -4.9 | 47.1
COc1ccc(NC(=O)Cc2ccc(Cl)c(Cl)c2)cn1 | -9.2 | -0.1 | 5.3 | -2.4 | -0.2
COC(=O)c1ccc(CSc2nc3ccccc3c(=O)n2-c2ccccc2)o1 | -7.8 | -0.1 | 19.3 | -0.3 | 15.1
COc1ccc(C(CNC(=O)c2cccc(S(=O)(=O)Nc3cccc(C)c3)c2)N2CCOCC2)cc1 (configuration not stated) | . | . | . | -0.2 | 1.0
CCOCCCN1CC(=O)N2[C@@H](Cc3c([nH]c4ccccc34)C2(C)C)C1=O | 0.5 | . | . | -0.9 | -0.6
COc1cc(CNC2CCCCCCC2)cc(Br)c1OCC#N | -1.0 | 0.3 | 75.1* | 0.8 | 8.2
SMILES | Hep lipid drop | Redox H2O2 prof | L major viab | MPTP block | T cruzi repl
COc1ccc(NC(=S)N(CCN2CCCCC2)Cc2ccco2)cc1 | -5.1 | -0.1 | 29.0 | 0.2 | -0.1
COc1cc(/C=C/C(=O)c2cccc([N+](=O)[O-])c2)cc(OC)c1OC | -11.1 | 0.0 | 100.4* | -0.2 | -0.8
CCCCN(CC)CCCNC(=O)c1cc2cc3ccc(OC)cc3nc2o1 | . | 2.5 | 95.5* | 0.8 | 54.2
Cc1ccc2c(c1)-c1cc(C)ccc1C2=O | . | . | . | 0.0 | .
CCC(C)(C)NC(=O)C(c1ccc(OC)cc1)N(C(=O)CCC(=O)Nc1cc(C)on1)c1cccc(OC)c1 (configuration not stated) | -40.0 | . | . | -0.5 | 1.2
Cc1c(C(=O)NCC2COc3ccccc3O2)oc2ccc(S(=O)(=O)N(C)C3CCCCC3)cc12 (configuration not stated) | -0.7 | 0.5 | 53.3* | 4.3 | 74.9*
COc1cc(CN2CCNC(=O)C2CC(=O)N(Cc2nccn2C)C(C)C)cc(OC)c1 (configuration not stated) | -0.9 | . | . | 0.5 | -8.1
CCSc1nnc(NC(=O)CCNC(=O)c2ccccc2Cl)s1 | . | . | . | 0.7 | .
COc1ccccc1C(=O)Nc1ccc(N2CCN(S(C)(=O)=O)CC2)cc1 | -9.0 | 2.4 | 56.1* | 1.1 | -3.0
C(=N\Nc1nc2ccccc2s1)/c1ccccn1 | -42.1 | . | . | . | 38.9
CCOC(=O)C1CCN(Cc2ccc(OC)cc2OC)CC1 | 7.5 | 0.3 | -2.0 | -1.3 | 4.1
Cc1cc(NC(=O)CN2C(=O)c3ccccc3C2=O)no1 | -5.4 | . | . | 1.2 | -3.0
CN(c1cccc(Cl)c1)S(=O)(=O)c1cccc(C(=O)Nc2nc3ccccc3[nH]2)c1 | -3.2 | 0.2 | 98.7* | 2.0 | 31.2
FC(F)(F)c1nnc2c(Sc3ccccc3)nc3ccccc3n12 | 13.5 | 2.5 | 1.6 | 1.1 | 7.6
CCN(CC(=O)Nc1c(F)cccc1F)C(=O)C1(c2ccccc2)CC1 | -4.2 | . | . | -0.7 | -2.0
CCN(CC)CCCN(C(=O)c1ccco1)c1nc(-c2ccc(Cl)cc2)cs1 | -12.6 | . | . | 2.7 | 58.8*
O=C(NC(=S)NCCc1ccccc1)c1cccc(Cl)c1 | -4.5 | . | . | 1.1 | 8.3
COC(=O)c1ccc(OCC(O)CNC2CCCC2)cc1 (configuration not stated) | 7.1 | . | . | -0.4 | 0.8
CC(=O)Nc1ccc(-c2ccnc3c2CC(C)(C(=O)Nc2ccc4c(c2)OCO4)O3)cc1 (configuration not stated) | . | . | . | -0.4 | .
Cc1c(CN2CCCC(C(=O)c3cccc(OC(C)C)c3)C2)c(=O)n(-c2ccccc2)n1C (configuration not stated) | 10.7 | -0.4 | 17.9 | 0.1 | 17.2
Cc1cc(C)n(-c2n[nH]c(C)c2[N+](=O)[O-])n1 | 9.6 | -0.3 | 0.5 | -0.7 | -8.4
N#CC1=C(N)C(C#N)(C#N)C(c2cccnc2)C2CC(c3ccccc3)CC=C12 (configuration not stated) | . | -2.1 | 55.3* | -1.8 | -2.9
Cc1cc(Nc2ccc3c(c2)OCCO3)c2cccc(C)c2n1 | 3.1 | -0.5 | 84.9* | 3.4 | 31.6
COc1ccc(N(C)S(=O)(=O)c2cccc(C(=O)N(C)Cc3ccc(C)o3)c2)cc1 | -11.4 | -0.7 | 5.3 | -0.4 | 6.3
N#Cc1c(N2CCN(C(=O)c3ccccc3Cl)CC2)nc(-c2ccccc2)c2c1CCCC2 | . | -8.2 | 42.9 | 0.0 | 56.7*
CCOc1ccccc1NC(=O)/C=C/C(N)=O | 14.4 | 0.1 | 100.5* | 0.3 | -1.5
CCOC(=O)c1c(NC(=O)CSc2nnc(C)c(=O)[nH]2)sc2c1CCCC2 | 1.8 | 0.1 | -7.3 | 6.7 | -0.7
